From ChEMBL document CHEMBL3861952, “Donepezil-like multifunctional agents: Design, synthesis, molecular modeling and biological evaluation” (Eur J Med Chem, 2016) come the findings set out here.

Activity calls are given as the source filed them. The calls are words filed in the database; no cut-off is given here. Bounds are passed on as bounds.

Assay [1] in a line: Antioxidant activity of the compound assessed as DPPH radical scavenging activity after 60 mins by spectrophotometric method. It is filed as functional. Put shortly:
(§1)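 DPPH scavenging: mixture shaken vigorously and left 60 min. Absorbance at 517 nm read and % activity calculated; trolox as comparator. Three replicates averaged.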
(In general: Loss of DPPH colour is used to gauge radical scavenging.)

Assay [2] can be described thus: Antioxidant activity of the compound assessed as inhibition of Cu2+/ascorbic acid-induced H2O2 production at 0.1 to 1 uM after 10 mins by horse-radish peroxidase/amplex red-based fluorometric method. It is filed as functional. In outline: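 H2O2 generated by 0.2 μM Cu(II) plus 10 μM ascorbic acid, incubated 10 min at room temperature with varying compound concentrations. HRP/Amplex Red mixture then added to quantify H2O2 formed.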

Assay [3] is described as follows: Antioxidant activity of the compound assessed as time required to induce AAPH-mediated linoleic acid peroxidation (reference value: 40 to 60 mins). It is filed as functional.
The species named for assay [4] is Homo sapiens. In words: Selectivity ratio of IC50 for human recombinant AChE to IC50 for human recombinant BuChE.
The nature of assay [5]: Antioxidant activity of the compound assessed as AAPH radical scavenging activity measured as trolox equivalent at 0.1 to 1 uM preincubated for 15 mins with fluorescein followed by addition of AAPH measured every min for 1 hr by oxygen radical absorbance capacity assay. It counts as functional. Put shortly:
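ORAC: compound diluted in 75 mM PBS pH 7.4 (0.1–1 μM) and pre-incubated 15 min at 37 °C with 70 nM fluorescein. 12 mM AAPH then added and fluorescence (ex 485/em 520) read every minute for 1 h. Net area under the decay curve converted against a trolox standard curve; melatonin as reference.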

Assay [6] is filed under the species Homo sapiens. In words: Selectivity index, ratio of IC50 for human recombinant MAOB to IC50 for human recombinant MAOA. In outline: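 Separate 30 min pre-incubations at 37 °C of serial inhibitor dilutions with recombinant human MAO-A (360 mU/mL) or MAO-B (67.5 mU/mL). Then 1 mM p-tyramine with HRP/Amplex UltraRed added, pH 7.4, and fluorescence followed ≥1 h. Index taken as IC50(MAO-B)/IC50(MAO-A); ≥3 experiments in triplicate.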

A short description of assay [7]: Antioxidant activity of the compound assessed as DPPH radical scavenging activity at 50 uM after 60 mins by spectrophotometric method. It is filed as functional. In outline:
as §1

Turning to `C#CCN(Cc1ccc2cccc(O)c2n1)C(C#N)CCC1CCN(Cc2ccccc2)CC1` (stereo not given), the values for the Activity result in assay [1] and in assay [5] were “Dose-dependent effect” and 1.12 equiv, respectively. In assay [2], the inhibition entry is “Active”. Besides, the TIME in assay [3] is 0.833 to 1 h. The Ratio IC50 is 0.7 in assay [4] and more than 9.9 in assay [6].
Take `Cc1c(C)c2c(c(C)c1O)CCC(C)(C(=O)O)O2` (stereo not given): the TIME in assay [3] was 1.67 to 2 h. Moreover, the outcome in assay [7] was Active.
`C#CCN(Cc1ccc(O)c2ncccc12)C(C#N)CCC1CCN(Cc2ccccc2)CC1` (stereo not given): the Ratio IC50 in assay [6] came out at 1.8.
For `C#CCN(Cc1ccc2cccc(O)c2n1)C(C#N)C1CCN(Cc2ccccc2)CC1` (stereo not given), the figures for the Ratio IC50 in assay [4] and in assay [6] were 2140 and more than 9.8, respectively.
As to `C#CCN(Cc1ccc2cccc(O)c2n1)CC1CCN(Cc2ccccc2)CC1`, the Ratio IC50 in assay [4] was 152; in assay [6] it was more than 2.2.
Regarding `COc1ccc2[nH]cc(CCNC(C)=O)c2c1`, in assay [5], the Activity came to 2.51 equiv.
As for `C#CCN(CCC1CCN(Cc2ccccc2)CC1)Cc1ccc2cccc(O)c2n1`, the Ratio IC50 in assay [4] is 52; in assay [6] it was more than 2.8.
Turning to `C#CCN(CCCC1CCN(Cc2ccccc2)CC1)Cc1ccc2cccc(O)c2n1`, the Ratio IC50 in assay [4] is 65; in assay [6], more than 2.7.
In the case of `C#CCN(Cc1ccc2cccc(O)c2n1)C(C#N)CC1CCN(Cc2ccccc2)CC1` (stereo not given), the Ratio IC50 was 1650 in assay [4] and more than 8.2 in assay [6].
